Measurements from ChEMBL document CHEMBL1138652, “Chlorothiophenecarboxamides as P1 surrogates of inhibitors of blood coagulation factor Xa” (Bioorg Med Chem Lett, 2004).
Values after ≈ are worked out from the molar mass of the structure shown. Values belong to the compound of their own block, whether it stands above or below them.

Columns and labels:
Coagulation factor X = Coagulation factor X (Homo sapiens, UniProt P00742); test: Inhibitory concentration against human serine protease factor Xa
Summary of the method: (§1)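 Human factor Xa, thrombin and trypsin were each monitored in vitro with a protease-specific chromogenic substrate. Inhibition was calculated from the ratio of optical density in drug-containing versus vehicle-containing assays.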

Trypsin = Trypsin (Homo sapiens, UniProt P07477+P07478+P35030); test: Inhibitory concentration against human trypsin activity; format: protein assay; summary of the method: as §1
Prothrombin = Prothrombin (Homo sapiens, UniProt P00734); test: Inhibitory concentration against human thrombin activity; summary of the method: as §1
[1] = Maximum absorbable dose of compound after administration at dose of 10 mg/kg was determined; format: ADME, organism-based; design: dose 10 mg/kg; settings: human
[2] = Solubility was determined; format: ADME; settings: human
Summary of the method: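 Shake-flask solubility was measured in phosphate buffer at pH 7 and 37 °C.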

[3] = Bioavailability of compound after peroral administration at dose of 0.5 mg/kg in female monkeys was determined; format: ADME, organism-based; settings: cercopithecidae, in vivo, po, read-out: Bioavailabiility
Summary of the method: (§2)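 Pharmacokinetics were studied in male Wistar rats (N = 3), female Beagle dogs (N = 2) and female Cynomolgus monkeys (N = 2). Each animal received single intravenous and oral doses. Plasma concentration–time data gave Cmax, tmax, AUC, t1/2, CL, Vss and oral bioavailability.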

[4] = Maximum plasma concentration after peroral administration of compound at dose of 0.5 mg/kg in female dogs was determined; format: ADME, organism-based, Canis lupus familiaris; design: dose 0.5 mg/kg, route oral; settings: dog, po; summary of the method: as §2
[5] = Clearance of compound after intravenous administration at dose of 0.2 mg/kg in female monkeys was determined; format: ADME, organism-based; design: dose 0.2 mg/kg, route intravenous; settings: cercopithecidae, in vivo; summary of the method: as §2
[6] = Area under curve concentration of compound at 6 hr after peroral administration at dose of 0.5 mg/kg in female monkeys was determined; format: ADME, organism-based; design: time < 6 hr, dose 0.5 mg/kg, route oral; settings: cercopithecidae, in vivo, po; summary of the method: as §2
[7] = Area under curve concentration of compound at 6 hr after peroral administration at dose of 0.5 mg/kg in female dogs was determined; format: ADME, organism-based, Canis lupus familiaris; design: time < 6 hr, dose 0.5 mg/kg, route oral; settings: dog, in vivo, po; summary of the method: as §2
[8] = Bioavailability of compound after peroral administration at dose of 0.5 mg/kg in male wistar rats was determined; format: ADME, organism-based; settings: rat, in vivo, po, read-out: Bioavailabiility; summary of the method: as §2
[9] = Half life of compound after intravenous administration at dose of 0.15 mg/kg in female dogs was determined; settings: dog, in vivo
[10] = Half life of compound after intravenous administration at dose of 0.2 mg/kg in male wistar rats was determined; format: ADME, organism-based; design: dose 0.2 mg/kg, route intravenous; settings: rat, in vivo; summary of the method: as §2
[11] = Steady state volume of distribution of compound after intravenous administration at dose of […] was determined; format: ADME, organism-based, Canis lupus familiaris; design: route intravenous; settings: dog, in vivo, read-out: Vss; summary of the method: as §2
[12] = Area under curve concentration of compound after intravenous administration at dose of 0.2 mg/kg in male wistar rats was determined; format: ADME, organism-based; design: dose 0.2 mg/kg, route intravenous; settings: rat, in vivo; summary of the method: as §2
[13] = Bioavailability of compound after peroral administration at dose of 0.5 mg/kg in female dogs was determined; format: ADME, organism-based, Canis lupus familiaris; settings: dog, in vivo, po, read-out: Bioavailabiility; summary of the method: as §2
[14] = Maximum plasma concentration after peroral administration of compound at dose of 0.5 mg/kg in male wistar rats was determined; format: ADME, organism-based; design: dose 0.5 mg/kg, route oral; settings: rat, po; summary of the method: as §2
[15] = Steady state volume of distribution of compound after intravenous administration at dose of 0.2 mg/kg in male wistar rats was determined; format: ADME, organism-based; design: dose 0.2 mg/kg, route intravenous; settings: rat, in vivo, read-out: Vss; summary of the method: as §2
[16] = Maximum time taken for concentration of compound in plasma after peroral administration at dose of 0.5 mg/kg in female monkeys was determined; format: ADME, organism-based; design: dose 0.5 mg/kg, route oral; settings: cercopithecidae, po; summary of the method: as §2
[17] = Maximum time taken for concentration of compound in plasma after peroral administration at dose of 0.5 mg/kg in male wistar rats was determined; format: ADME, organism-based; design: dose 0.5 mg/kg, route oral; settings: rat, po; summary of the method: as §2
[18] = Maximum plasma concentration after peroral administration of compound at dose of 0.5 mg/kg in female monkeys was determined; format: ADME, organism-based; design: dose 0.5 mg/kg, route oral; settings: cercopithecidae, po; summary of the method: as §2
[19] = Maximum time taken for concentration of compound in plasma after peroral administration at dose of 0.5 mg/kg in female dogs was determined; format: ADME, organism-based, Canis lupus familiaris; design: dose 0.5 mg/kg, route oral; settings: dog, po; summary of the method: as §2
[20] = Half life of compound after intravenous administration at dose of 0.2 mg/kg in female monkeys was determined; format: ADME, organism-based; design: dose 0.2 mg/kg, route intravenous; settings: cercopithecidae, in vivo; summary of the method: as §2
[21] = Area under curve concentration of compound after intravenous administration at dose of 0.2 mg/kg in female monkeys was determined; format: ADME, organism-based; design: dose 0.2 mg/kg, route intravenous; settings: cercopithecidae, in vivo; summary of the method: as §2
[22] = Clearance of compound after intravenous administration at dose of 0.2 mg/kg in male wistar rats was determined; format: ADME, organism-based; design: dose 0.2 mg/kg, route intravenous; settings: rat, in vivo; summary of the method: as §2
[23] = Area under curve concentration of compound at 6 hr after peroral administration at dose of 0.5 mg/kg in male wistar rats was determined; format: ADME, organism-based; design: time < 6 hr, dose 0.5 mg/kg, route oral; settings: rat, in vivo, po; summary of the method: as §2
[24] = Clearance of compound after intravenous administration at dose of 0.15 mg/kg in female dogs was determined; settings: dog, in vivo
[25] = Steady state volume of distribution of compound after intravenous administration at dose of 0.2 mg/kg in female monkeys was determined; format: ADME, organism-based; design: dose 0.2 mg/kg, route intravenous; settings: cercopithecidae, in vivo, read-out: Vss; summary of the method: as §2
[26] = Area under curve concentration of compound after intravenous administration at dose of 0.15 mg/kg in female dogs was determined; settings: dog, in vivo

Coagulation factor X, sequence (P00742 41-179 limits assumed): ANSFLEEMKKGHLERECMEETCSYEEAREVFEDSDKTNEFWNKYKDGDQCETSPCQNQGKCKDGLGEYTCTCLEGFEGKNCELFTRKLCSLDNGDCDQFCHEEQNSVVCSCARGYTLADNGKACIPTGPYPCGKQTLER
Coagulation factor X, sequence (P00742 235-488 limits assumed): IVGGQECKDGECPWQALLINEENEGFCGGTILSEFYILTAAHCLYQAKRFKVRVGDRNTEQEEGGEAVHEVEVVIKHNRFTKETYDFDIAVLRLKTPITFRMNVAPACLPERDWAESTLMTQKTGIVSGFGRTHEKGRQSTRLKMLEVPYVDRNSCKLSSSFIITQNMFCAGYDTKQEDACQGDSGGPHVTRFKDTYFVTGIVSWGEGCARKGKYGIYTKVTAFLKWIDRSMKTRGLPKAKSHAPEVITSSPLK

IC50 (Coagulation factor X): 0.012 µM | IC50 (Trypsin): > 10 µM | IC50 (Prothrombin): > 10 µM
SMILES: CCC[C@@H](NC(=O)c1ccc(Cl)s1)C(=O)Nc1ccc(N2CCOCC2=O)cc1

IC50 (Coagulation factor X): 0.0072 µM | IC50 (Trypsin): > 10 µM | MAD [1]: 0.6 mg/kg | solubility [2]: 29 µg/mL (≈ 62.5 µM) | IC50 (Prothrombin): > 10 µM
SMILES: Cc1cc(NC(=O)[C@@H](CC(C)C)NC(=O)c2ccc(Cl)s2)ccc1N1CCOCC1=O

IC50 (Coagulation factor X): 0.029 µM | IC50 (Trypsin): > 10 µM | IC50 (Prothrombin): > 10 µM
SMILES: O=C(N[C@@H](C(=O)Nc1ccc(N2CCOCC2=O)cc1)c1ccccc1)c1ccc(Cl)s1

IC50 (Coagulation factor X): 0.026 µM | IC50 (Trypsin): > 10 µM | IC50 (Prothrombin): > 10 µM
SMILES: O=C(N[C@H](C(=O)Nc1ccc(N2CCOCC2=O)cc1)c1ccccc1)c1ccc(Cl)s1

IC50 (Coagulation factor X): 0.059 µM | IC50 (Trypsin): > 10 µM | IC50 (Prothrombin): > 10 µM
SMILES: C[C@@H](NC(=O)c1ccc(Cl)s1)C(=O)Nc1ccc(N2CCOCC2=O)cc1

IC50 (Coagulation factor X): 0.039 µM | IC50 (Trypsin): > 10 µM | IC50 (Prothrombin): > 10 µM
SMILES: CC(C)C[C@@H](NC(=O)c1ccc(Cl)s1)C(=O)Nc1ccc(-n2ccncc2=O)cc1

IC50 (Coagulation factor X): 0.13 µM | IC50 (Trypsin): > 10 µM | IC50 (Prothrombin): > 10 µM
SMILES: CC(C)C[C@H](NC(=O)c1ccc(Cl)s1)C(=O)Nc1ccc(N2CCOCC2=O)cc1

IC50 (Coagulation factor X): 0.012 µM | IC50 (Trypsin): > 10 µM | MAD [1]: 1.9 mg/kg | solubility [2]: 92 µg/mL (≈ 192 µM) | IC50 (Prothrombin): > 10 µM
SMILES: CCCOC[C@@H](NC(=O)c1ccc(Cl)s1)C(=O)Nc1ccc(N2CCOCC2=O)c(C)c1

IC50 (Coagulation factor X): 0.016 µM | IC50 (Trypsin): > 10 µM | IC50 (Prothrombin): > 10 µM
SMILES: CC(C)C[C@@H](NC(=O)c1ccc(Cl)s1)C(=O)Nc1ccc(-n2ccccc2=O)cc1

IC50 (Coagulation factor X): 0.015 µM | IC50 (Trypsin): > 10 µM | MAD [1]: 2.8 mg/kg | solubility [2]: 134 µg/mL (≈ 318 µM) | IC50 (Prothrombin): > 10 µM
SMILES: Cc1cc(NC(=O)[C@@H](C)NC(=O)c2ccc(Cl)s2)ccc1N1CCOCC1=O

bioavailability [3]: ~80% | IC50 (Trypsin): > 10 µM | Cmax [4]: 161 ng/mL | clearance [5]: 4.17 mL/min/kg | MAD [1]: 11 mg/kg | solubility [2]: 510 µg/mL (≈ 1130 µM) | AUC [6]: 1100 ng·h/mL | AUC [7]: 211 ng·h/mL | bioavailability [8]: ~60% | half-life [9]: 34.2 min | half-life [10]: 66 min | Vd [11]: 0.86 L/kg | AUC [12]: 212 ng·h/mL | bioavailability [13]: ~60% | Cmax [14]: 92 ng/mL | Vd [15]: 1.6 L/kg | Tmax [16]: 30 min | Tmax [17]: 150 min | Cmax [18]: 270 ng/mL | IC50 (Prothrombin): > 10 µM | Tmax [19]: 30 min | half-life [20]: 138 min | AUC [21]: 803 ng·h/mL | clearance [22]: 15.7 mL/min/kg | AUC [23]: 271 ng·h/mL | clearance [24]: 21.7 mL/min/kg | Vd [25]: 0.81 L/kg | AUC [26]: 117 ng·h/mL
SMILES: COC[C@@H](NC(=O)c1ccc(Cl)s1)C(=O)Nc1ccc(N2CCOCC2=O)c(C)c1

IC50 (Prothrombin): > 10 µM
SMILES: O=C(CCc1ccc2nc(-c3ccc(Cl)s3)[nH]c2c1)Nc1ccc(N2CCOCC2=O)cc1F
